Experimental data from ChEMBL document CHEMBL3875165, “Novel broad-spectrum and long-acting parenteral cephalosporins having an acyl cyanamide moiety at the C-3 terminal: Synthesis and structure-activity relationships” (Eur J Med Chem, 2016).
Values after ≈ are worked out from the molar mass of the structure shown.

Legend:
[1] = AUC (0 to infinity) in monkey at 20 mg/kg, iv administered as bolus dose by HPLC method; format: ADME, organism-based, Macaca mulatta; set-up: dose 20 mg/kg, time infinity, route intravenous; conditions: rhesus monkey, in vivo
In short: (§1)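 Three monkeys per group received a single iv bolus of 20 mg/kg (1 mL/kg). Plasma levels were measured by HPLC. AUC0-∞, CLtot and T1/2 came from a 2-compartment fit.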

[2] = Half life in monkey at 20 mg/kg, iv administered as bolus dose by HPLC method; format: ADME, organism-based, Macaca mulatta; conditions: rhesus monkey, in vivo; in short: as §1
[3] = Total clearance in monkey at 20 mg/kg, iv administered as bolus dose by HPLC method; format: ADME, organism-based, Macaca mulatta; conditions: rhesus monkey, in vivo; in short: as §1
[4] = Protein binding in ICR mouse plasma after 30 mins by ultra-filtration method; format: ADME, cell-free; conditions: read-out: PPB (converted)
In short: (§2)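 Mouse or monkey plasma was adjusted to pH 7 with CO2 and spiked with compound to a final 10 µg/ml. It was incubated 30 min at 37 °C, then ultrafiltered by centrifugation at 3200 rpm for 30 min at 25 °C. Free drug in the filtrate was measured by bioassay to give the bound fraction.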

[5] = Protein binding in cynomolgus monkey plasma after 30 mins by ultra-filtration method; format: ADME, cell-free, Macaca fascicularis; conditions: read-out: PPB (converted); in short: as §2
Staphylococcus aureus [6] = assay: Antibacterial activity against Staphylococcus aureus SMITH after 20 hrs by agar dilution method; format: functional
In short: (§3)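 Agar dilution MIC on Sensitivity Disk Agar-N with 2-fold serial drug dilutions. Overnight Mueller Hinton broth cultures were diluted to about 10^6 CFU/mL, and 1 µL spots were applied. Plates were incubated 20 h at 37 °C before scoring.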

Streptococcus pneumoniae [7] = assay: Antibacterial activity against penicillin-resistant Streptococcus pneumoniae SR16675 after 20 hrs by agar dilution method; format: functional; conditions: SR16675, 20 h
In short: (§4)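 Agar dilution on Sensitivity Disk Agar-N. Overnight Mueller Hinton broth cultures were diluted to about 10^6 CFU/mL, and 1 µL spots were placed on agar plates holding 2-fold serial dilutions of antibiotic. Plates were incubated 20 h at 37 °C and then MICs were scored.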

Streptococcus pneumoniae [8] = assay: Antibacterial activity against penicillin-resistant Streptococcus pneumoniae SR16750 after 20 hrs by agar dilution method; format: functional; conditions: SR16750, 20 h; in short: as §4
Haemophilus influenzae [9] = assay: Antibacterial activity against beta-lactamase non-producing penicillin-resistant Haemophilus influenzae SR11435 after 20 hrs by agar dilution method; format: functional; conditions: SR11435, 20 h; in short: as §4
Haemophilus influenzae [10] = assay: Antibacterial activity against beta-lactamase non-producing penicillin-resistant Haemophilus influenzae SR24106 after 20 hrs by agar dilution method; format: functional; conditions: SR24106, 20 h; in short: as §4
Moraxella catarrhalis = assay: Antibacterial activity against Moraxella catarrhalis SR24290 after 20 hrs by agar dilution method; format: functional; conditions: SR24290, 20 h; in short: as §3
Escherichia coli [11] = assay: Antibacterial activity against Escherichia coli NIHJ JC-2 after 20 hrs by agar dilution method; format: functional; conditions: NIHJ JC-2, 20 h; in short: as §3
[12] = Half life in mouse at 20 mg/kg, iv administered as bolus dose by band-culture bioassay; conditions: in vivo
[13] = Total clearance in mouse at 20 mg/kg, iv administered as bolus dose by band-culture bioassay; conditions: in vivo
[14] = AUC (0 to infinity) in mouse at 20 mg/kg, iv administered as bolus dose by band-culture bioassay; conditions: in vivo
Staphylococcus aureus [15] = assay: Antibacterial activity against Staphylococcus aureus SMITH; format: functional; in short: as §3
Staphylococcus aureus [16] = assay: Antibacterial activity against methicillin-resistant Staphylococcus aureus SR2030; format: functional; in short: as §4
Staphylococcus aureus [17] = assay: Antibacterial activity against methicillin-resistant Staphylococcus aureus SR3626; format: functional; in short: as §4
Escherichia coli [18] = assay: Antibacterial activity against Escherichia coli NIHJ JC-2; format: functional; in short: as §3
Pseudomonas aeruginosa [19] = assay: Antibacterial activity against Pseudomonas aeruginosa PAO1; format: functional; in short: as §3
Pseudomonas aeruginosa [20] = assay: Antibacterial activity against Pseudomonas aeruginosa SA24; format: functional; in short: as §3
Streptococcus pneumoniae [21] = assay: Antibacterial activity against penicillin-susceptible Streptococcus pneumoniae SR16605 infected in sc dosed mouse assessed as protection against bacterial infection by measuring increase in mouse survival administered 1 and 5 hrs post infection measured after 7 days; format: functional
In short: (§5)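 Mouse septicemia model in six-week-old male Jcl:ICR mice (19 to 25 g). Mice were infected intraperitoneally with 0.5 mL of S. pneumoniae suspension in hog mucin. Compound was given subcutaneously 1 and 5 h after infection. Mortality was recorded over 7 days, and ED50 with 90% confidence limits was derived by the logit method.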

Streptococcus pneumoniae [22] = assay: Antibacterial activity against penicillin-resistant Streptococcus pneumoniae SR16754 infected in sc dosed mouse assessed as protection against bacterial infection by measuring increase in mouse survival administered 1 and 5 hrs post infection measured after 7 days; format: functional; in short: as §5
Streptococcus pneumoniae [23] = assay: Antibacterial activity against penicillin-susceptible Streptococcus pneumoniae SR16605 after 20 hrs by agar dilution method; format: functional; conditions: SR16605, 20 h; in short: as §4
Streptococcus pneumoniae [24] = assay: Antibacterial activity against penicillin-resistant Streptococcus pneumoniae SR16754 after 20 hrs by agar dilution method; format: functional; conditions: SR16754, 20 h; in short: as §4

Row | SMILES | AUC [1] [ng·h/mL] | half-life [2] [h] | clearance [3] [mL/min/kg] | fraction unbound at 0.5 h [4] | fraction unbound at 0.5 h [5] | MIC (Staphylococcus aureus [6]) [µg/mL] | MIC (Streptococcus pneumoniae [7]) [µg/mL] | MIC (Streptococcus pneumoniae [8]) [µg/mL] | MIC (Haemophilus influenzae [9]) [µg/mL] | MIC (Haemophilus influenzae [10]) [µg/mL] | MIC (Moraxella catarrhalis) [µg/mL] | MIC (Escherichia coli [11]) [µg/mL] | half-life [12] [h] | clearance [13] [mL/min/kg] | AUC(0-inf) [14] [ng·h/mL] | further results
1 | CCO/N=C(\C(=O)N[C@@H]1C(=O)N2C(C(=O)[O-])=C(/C=C/C[n+]3ccc4sc(/C([O-])=N/C#N)nc4c3)CS[C@H]12)c1csc(N)n1.[Na+] | 24500 | 2.86 | 0.68 | 0.59 | 0.16 | 0.5 | 0.125 | 0.25 | 0.063 | 0.063 | 0.5 | 0.25 | 0.7 | 14 | 23700 | –
2 | CCO/N=C(\C(=O)N[C@@H]1C(=O)N2C(C(=O)[O-])=C(C[n+]3ccc(-c4cc[nH]c4)cc3)CS[C@H]12)c1nsc(N)n1 | – | – | – | – | – | – | – | – | – | – | – | – | – | – | – | MIC (Staphylococcus aureus [15]): 0.4 µg/mL (≈ 0.721 µM); MIC (Staphylococcus aureus [16]): 1.6 µg/mL (≈ 2.88 µM); MIC (Staphylococcus aureus [17]): 6.3 µg/mL (≈ 11.4 µM); MIC (Escherichia coli [18]): 0.02 µg/mL (≈ 0.0361 µM); MIC (Pseudomonas aeruginosa [19]): 0.8 µg/mL (≈ 1.44 µM); MIC (Pseudomonas aeruginosa [20]): 0.8 µg/mL (≈ 1.44 µM)
3 | CCO/N=C(\C(=O)N[C@@H]1C(=O)N2C(C(=O)[O-])=C(/C=C/C[n+]3cccc4[nH]c(/C([O-])=N/C#N)cc43)CS[C@H]12)c1csc(N)n1.[Na+] | 9800 | 2.03 | 1.74 | 0.64 | 0.4 | 0.5 | 0.25 | 0.5 | 0.031 | 0.125 | 1 | 0.125 | 0.73 | 14.1 | 23600 | –
4 | CCO/N=C(\C(=O)N[C@@H]1C(=O)N2C(C(=O)[O-])=C(/C=C/C[n+]3cccc4cc(/C([O-])=N/C#N)ccc43)CS[C@H]12)c1csc(N)n1.[Na+] | 8200 | 1.74 | 2.08 | 0.9 | 0.63 | 0.25 | 0.25 | 0.5 | 0.031 | 0.125 | 0.5 | 0.125 | 0.95 | 25.7 | 12900 | –
5 | CCO/N=C(\C(=O)N[C@@H]1C(=O)N2C(C(=O)[O-])=C(/C=C/C[n+]3ccc4c(/C([O-])=N\C#N)cccc4c3)CS[C@H]12)c1csc(N)n1.[Na+] | 10600 | 1.52 | 1.59 | 0.97 | 0.42 | 0.5 | 0.25 | 0.5 | 0.063 | 0.125 | 2 | 0.125 | 0.73 | 23.5 | 14200 | –
6 | CO/N=C(\C(=O)N[C@@H]1C(=O)N2C(C(=O)[O-])=C(C[n+]3ccn4ncccc43)CS[C@H]12)c1nsc(N)n1 [CEFOZOPRAN] | 15000 | 1.2 | – | – | – | – | – | – | – | – | – | – | 0.4 | – | 30300 | MIC (Staphylococcus aureus [15]): 0.8 µg/mL (≈ 1.55 µM); MIC (Staphylococcus aureus [16]): 12.5 µg/mL (≈ 24.2 µM); MIC (Staphylococcus aureus [17]): 50 µg/mL (≈ 97 µM); MIC (Escherichia coli [18]): 0.05 µg/mL (≈ 0.097 µM); MIC (Pseudomonas aeruginosa [19]): 0.8 µg/mL (≈ 1.55 µM); MIC (Pseudomonas aeruginosa [20]): 0.4 µg/mL (≈ 0.776 µM)
7 | CO/N=C(\C(=O)N[C@@H]1C(=O)N2C(C(=O)O)=C(CSc3nc(=O)c(=O)[nH]n3C)CS[C@H]12)c1csc(N)n1 [CEFTRIAXONE] | 21900 | 1.95 | 0.77 | 0.06 | 0.05 | 2 (≈ 3.61 µM) | 1 (≈ 1.8 µM) | 2 (≈ 3.61 µM) | 0.125 (≈ 0.225 µM) | 0.25 (≈ 0.451 µM) | 1 (≈ 1.8 µM) | 0.125 (≈ 0.225 µM) | 0.64 | 5.49 | 60800 | ED50 (Streptococcus pneumoniae [21]): 0.11 mg/kg; ED50 (Streptococcus pneumoniae [22]): 5.65 mg/kg; MIC (Streptococcus pneumoniae [23]): 0.016 µg/mL (≈ 0.0289 µM); MIC (Streptococcus pneumoniae [24]): 1 µg/mL (≈ 1.8 µM)
